Experimental data as given in article PMC3845662 (Analytical chemistry, 2013).
Where “and” joins values, the source holds several entries; their conditions need not be identical. Equal entries are not always repeated.

Assays:
Hsp70-Bag3 complex [1] = target: T1, Hsp70-Bag3 complex (Homo sapiens, UniProt P0DMV8); assay: CE-LIF screen / dose response for inhibition of the Hsp70-Bag3 interaction; type: binding; settings: for classification from electropherogram (artifact): 20 μM compound; for hit in CE screen, reconfirmed with repurchased compound by DRC: primary screen 20 μM, repurchased compound dose response
T1 sequence (P0DMV8 whole entry, one chain of several): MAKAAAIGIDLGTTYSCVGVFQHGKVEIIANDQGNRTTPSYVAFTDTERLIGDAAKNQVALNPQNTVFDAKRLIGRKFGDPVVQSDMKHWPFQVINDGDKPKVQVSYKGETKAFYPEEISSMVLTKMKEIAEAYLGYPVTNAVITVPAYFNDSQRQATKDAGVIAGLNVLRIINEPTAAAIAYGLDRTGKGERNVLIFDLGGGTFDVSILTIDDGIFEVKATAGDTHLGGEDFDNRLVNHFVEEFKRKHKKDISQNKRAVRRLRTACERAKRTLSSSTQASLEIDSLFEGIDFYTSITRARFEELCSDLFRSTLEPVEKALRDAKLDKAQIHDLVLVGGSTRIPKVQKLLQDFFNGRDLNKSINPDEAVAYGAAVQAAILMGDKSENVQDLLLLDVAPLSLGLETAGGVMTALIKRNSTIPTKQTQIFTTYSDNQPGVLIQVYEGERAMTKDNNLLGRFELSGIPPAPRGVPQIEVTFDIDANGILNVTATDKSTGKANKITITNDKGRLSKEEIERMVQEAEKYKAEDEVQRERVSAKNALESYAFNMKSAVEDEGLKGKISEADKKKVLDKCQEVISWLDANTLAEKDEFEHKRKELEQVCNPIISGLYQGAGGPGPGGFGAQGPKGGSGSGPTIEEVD
Procedure, shortened: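 Incubated ≥15 min at ambient temperature with dry-spotted compound; unlabelled Hsp70 as positive control. Coated capillary, 10 cm, 25 °C, pH 7.5 phosphate/Tween buffer, 500 V/cm. LIF bound/free peak-area ratio; screen hits ≥3 SD.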

Hsp70-Bag3 complex [2] = target: T1, Hsp70-Bag3 complex; assay: Flow cytometry protein interaction assay; type: binding; settings: for cross-test of CE hit by DRC in FCPIA: repurchased compound, dose response; for result in original FCPIA screen: single concentration 20 μM, hit = inhibition ≥ 3 SD from negative controls
Procedure, shortened: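 Biotinylated Hsp70 was immobilised on streptavidin polystyrene beads for 1 h, then mixed with Alexa Fluor 488-labelled Bag3 (30 nM final) and compound or DMSO. Unlabelled Hsp70 served as positive control. After 15 min, median bead-associated fluorescence was read by flow cytometry. Screen used 20 μM; hits ≥3 SD from negative controls.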

Hsp70 = settings: cited from earlier work
[3] = 0.5 μM Hsp70–488 and 0.5 μM Bag3

Molecule | classification from electropherogram (artifact) (Hsp70-Bag3 complex [1]; [3]) | cross-test of CE hit by DRC in FCPIA (Hsp70-Bag3 complex [2]) | result in original FCPIA screen (Hsp70-Bag3 complex [2]) | hit in CE screen, reconfirmed with repurchased compound by DRC (Hsp70-Bag3 complex [1]) | further results
O=C(O[C@@H]1Cc2c(O)cc(O)cc2O[C@@H]1c1cc(O)c(O)c(O)c1)c1cc(O)c(O)c(O)c1 [Epigallocatechin gallate] | – | – | – | – | classification from electropherogram (Hsp70-Bag3 complex [1]; 15 μM compound, 0.5 μM Hsp70–488 and 0.5 μM Bag3): confirmed PPI inhibitor
O=C(O)CN(CC(=O)O)Cc1cc2c(cc1O)Oc1cc(O)c(CN(CC(=O)O)CC(=O)O)cc1C21OC(=O)c2ccccc21 [calcein] | identified as a fluorescent compound that interferes with detection of free Hsp70–488 | – | – | – | –
CC1=C(O)C(=O)C=C2C1=CC=C1[C@@]2(C)CC[C@@]2(C)[C@@H]3C[C@](C)(C(=O)O)CC[C@]3(C)CC[C@]12C [celastrol] | – | reconfirmed by FCPIA | missed in the original FCPIA screen | found by CE | –
Oc1cc2c(cc1O)C1c3ccc(O)c(O)c3OCC1(O)C2 (centres unmarked) [haematoxylin] | identified as an aggregator | – | – | – | –
O=c1c(O)c(-c2cc(O)c(O)c(O)c2)oc2cc(O)cc(O)c12 [myricetin] | – | reconfirmed by FCPIA | missed in the original FCPIA screen | found by CE | known modulator of Hsp70 (Hsp70): known modulators of Hsp70
unlabeled Hsp70: unlabeled recombinant human Hsp70 (HSPA1) used as competitor and positive control | – | – | – | – | IC50 (decrease of bound to free peak area ratio) (Hsp70-Bag3 complex [1]; 0.5 μM Hsp70–488 and 0.5 μM Bag3 with increasing unlabeled Hsp70): 240 ± 3 nM and 240 nM
